Data taken from the EternaBench riboswitch data.

Test system: MS2 coat protein
Experiment: apparent Kd, MS2 coat protein; higher = weaker binding; RNA-MaP array; FMN 200 µM where present
In short: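 Binding was read on Illumina sequencing-chip clusters where stalled E. coli RNA polymerase had transcribed each design. A titration of SNAP-549-labelled MS2 coat protein began at 0.7 or 1.5 nM and doubled to 3 µM, once without ligand and once with constant ligand, in 100 mM Tris-HCl pH 7.5, 80 mM KCl, 4 mM MgCl2, BSA, DTT, yeast tRNA and Tween-20. The apparent Kd is the median of filtered per-cluster binding-curve fits, based on green signal normalised to red-channel RNA signal and control-cluster median Fmax.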

[1] = designed as: OFF switch for flavin mononucleotide, no ligand
[2] = ligand present: flavin mononucleotide, designed as: OFF switch for flavin mononucleotide
[3] = designed as: ON switch for flavin mononucleotide, no ligand
[4] = ligand present: flavin mononucleotide, designed as: ON switch for flavin mononucleotide

Sequence | apparent Kd [1] [nM] | apparent Kd [2] [nM] | apparent Kd [3] [nM] | apparent Kd [4] [nM]
UUUAGUUCAGGAUAUGUAGAUUUUAACAUGAGGAUCACCCAUGUAGAUCCUGAUCCUGCUACAGAAGGAAAGAUUU | 26.9 | 25.5 |  | 
GAUCAACAUGAGGAUCACCCAUGUGAGGAUAUGAUACUAUGUACUUCGGUACAUAGUAUCAGAAGGCAUAUGAA | 56.7 | 98.5 |  | 
GUAAAUCAUGUAGGAUAUGCAUGGCGAAGCUACGCAGAAGGACAUGAGGAUCACCCAUGUGCUAGCUACCGAGUUCGGUGGCAA | 77.1 | 354 |  | 
AUUUAUGGCCAGAAGGACAUGAGGAUCACCCAUGUAGGAUAUGGACGAUUUUGCUCGACGGUUUGUUAAGGAAGCACCGGUGGU |  |  | 12.4 | 6.52
UCAUAUUUACAAGGAUAUCAAUUAAUUAAACAUCCUACAUGAGGAUCACCCAUGUUAAAAUAUUAUGAGAAGGUGUAUUGUCGG |  |  | 32.7 | 40.3
AACACAACAUGAAACAUGAGGAUCACCCAUGUUGUUUGUAAUCAGGAUAUGAUCUCAAGAAUGAAUUAGAAGGGAUAUGGAUUU |  |  | 31.8 | 39.6
AUUAAAACAUAGGAUAUCGAAUUUAUUAUUUAACGAGAAGGAUGAACAUGAGGAUCACCCAUGUGGUAUCAUGG | 149 | 308 |  | 
GGAAAUCAUGUAGGAUAUGCAUGGCGAAGCUACGCAGAAGGACAUGAGGAUCACCCAUGUUAUAGCGUCCGAGAAGGGAUGCAA | 40 | 218 |  | 
UGGUACUAGGGAGGAUAUGGGAAGAUACAUGAGGAUCACCCAUGUUUAAGAAUGCCGAGAGGCACCUAGAAGGCCCUAGUACCU |  |  | 21.1 | 5.36
AGACUGCGUAGAAUUAGCAGCUGACAGGAUAUGACAUGAGGAUCACCCAUGUGAAAUAAGAAGAGUCAGAAGGGUCACGACACA | 11.3 | 9.89 |  | 
UGUUAAUAUCGAGGAUAUGUCUAGACACAUGAGGAUCACCCAUGUAUGUGUAUAGAAGGCGAUAUUAACAGCAUGUUACAUGCA |  |  | 36.9 | 16.9
AAGUUGUCAGGAUAUCGUUAAUUUAGUUGUUUGUAUUAGUUCGAGAAGGGACAUGAGGAUCACCCAUGUUUGAA | 32.5 | 40.5 |  | 
GUGGUGGGUUGAGGAUAUUGGUUGUUGUUGUCCCACAUGAGGAUCACCCAUGUGGGUUGUGGUUUUGAGAAGGUUGGUUGCUGG |  |  | 18.3 | 15.5
AAGAAGCUCACAGGAUAUCAGUAUAUGCGAUCACACGUAUUAAUGAACUGCUGAGAAGGGUGAGACAUGAGGAUCACCCAUGUA |  |  | 446 | 238
AUUAUGACCGAGUUAAGCUUCAAAACAUGAGGAUCACCCAUGUAGGAUAUCAGCACGAUAAGUGCUGAGAAGGACAUCUCGGUC | 13.5 | 15.5 |  | 
GCGUAAAAGAUCCUAUUUAUCUACAUGAGGAUCACCCAUGUGCAGGAUAUGCUAAAAUUAAAAUAGCAGAAGGGCAAUAACCGC | 54 | 179 |  | 
GAUCAUGCAGGAUAUACAUUAACCAUGAAAACAUGGUUGUAACAUGAGGAUCACCCAUGUAGAAGGGCAUGAUC | 14.2 | 21.3 |  | 
UGUCGGAGCAGAGGAUAUAACAUGAGGAUCACCCAUGUAUGAACCAAUAGCUGGAAACAGCAAUGUAAGAAGGCUGCUCCGACA | 5.8 | 6.69 |  | 
ACUGUGUGAGGAUAUCUACGCCAUGUCUUUGACAUGGCGCAAGAGAAGGCACAUGAGGAUCACCCAUGUACUUC | 18.4 | 39.2 |  | 
AGGUUUGGAGAGAAGGGCUAAUGGGUUUCGUUUGAGGUAUUCGCAACAUGAGGAUCACCCAUGUAGCAGGAUAUCUCAAAACUA | 4.88 | 7.95 |  | 
GCUGCUCAUGAGAAGGCGAUCAUGAAACAUGAUCGAGGAUAUCAUGUAAACAUGAGGAUCACCCAUGUAUGGGUAUUAUGCAGC |  |  | 117 | 40.5
ACCGAAUGAACAUGAGGAUCACCCAUGUACAGGAAACUGAAUGAGGAUAUCCAUAGCAAAGCUAUGGAGAAGGCAUGGGUCGGU |  |  | 363 | 110
CAGCUACCCGAUAUGGGUUCAUGUGCAGAAGGCCAGGUACAUGAGGAUCACCCAUGUAAAGAUAUGGAGGAUAUGUUAGUGAAU |  |  | 149 | 8.99
AGAUACUACGAGAAGGACAUGAGGAUCACCCAUGUAACCAGUAUCUGGAAUGUAGGAUAUCGUAGUAUCAGGAUCGUGAGAUCA | 9.91 | 32.9 |  | 
GUGUACAGAGGAUAUACUCAUGGAGUUACGAAAGUAACUUCACAUGAGGAUCACCCAUGUAGAAGGCUGUACAC | 473 | 293 |  | 
UAUACUUACGAAGGAUAUGGUUACAUGAGGAUCACCCAUGUAUGUAUAUUGAUCUAGUAUUUUAACCAGAAGGUCGUGAGUAUA | 65.5 | 53.4 |  | 
AGCUAGUCAGGAUAUACGAACAUGUCGCCCGACGUGAAGGGACAUGAGGAUCACCCAUGUAGAAGGGACUAGCA | 135 | 348 |  | 
AAAAUGUAAGGAUAUCGUCCCGUAAAUAUCGGGAAAAUUGUCGAGAAGGUACAUGAGGAUCACCCAUGUUCCUG | 16.7 | 18.2 |  | 

Sequence | apparent Kd [1] [nM] | apparent Kd [2] [nM] | apparent Kd [3] [nM] | apparent Kd [4] [nM]
AGAAGACAUGAGGAUCACCCAUGUAAGGAUAUUGGAGGUUAGGGAUGCUGGAGUUGGACAAGAAGGUACAGGUG | 52.8 | 50.9 |  | 
UGUCCAUAGCAGAAGGACAUGAGGAUCACCCAUGUAAUCAUACAAAUAAAUGUAGGAUAUGCUAUGGACUAAGAGCGAAAGCUC | 6.24 | 7.26 |  | 
AAAUAAACUAGCAAAAUUUCCUCACAUGAGGAUCACCCAUGUAAGGAUAUCUGUCCUAAAAGGACAGAGAAGGUACGUGCUAGG | 4.53 | 4.63 |  | 
CGUCGGUGGCAGAAGGGACAGAGAUCCUCGCUGCCGGAUCGUCUUGCACAUGAGGAUCACCCAUGUCAGGAUAUGCCCAAGCGG | 5.35 | 5.15 |  | 
CUGAUGUCAGGAUAUCGGUGGCUCACUUGUGUGUGCCAGACCGAGAAGGGACAUGAGGAUCACCCAUGUUUCUA | 21.1 | 93.4 |  | 
GGUGCGAGUGUGAGGAUAUGCUGGUCGUAAGAUCAGCAGAAGGCACAUGAGGAUCACCCAUGUGAAAACGUACC | 22.3 | 145 |  | 
GGUGCUCAAAGAGUACCAAUACGAACAUGAGGAUCACCCAUGUAGGAUAUGCUACUCAAAGAGUAGCAGAAGGACAUGUGCCUA | 16.4 | 116 |  | 
CGGGCGCCGAAGGGCGAAAGCCCACAUGAGGAUCACCCAUGUAGAAGGAGGGAAGAAACCAAAACCUAGGAUAUACAGGCGCCC | 7.9 | 10.2 |  | 
GCGCAUGUCACAGGAUAUCCCAUAGUGUACAUGAGGAUCACCCAUGUACUGCAAUGCAGACACAAGGAGAAGGGUGAGACUCGU |  |  | 84.8 | 96.7
AAAAAGUGAGGAUAUACAUGAGAAAAAAAAAUGUAAAAAAAACAUGAGGAUCACCCAUGUAGAAGGCACAAAAA | 49.7 | 82.7 |  | 
UUGUUCUGAGGAUAUACAUGAGGAUCACCCAUGUGUUUCUGCUUGGUGACUAGCGAAUGUAGAAGGCUGUUCUC | 33.6 | 35.6 |  | 
UCAUACGUUGAGGAUAUGUCAGUUAGAAUAUUUACAGAAGGCGAUACAUGAGGAUCACCCAUGUUUAUGGGCAU | 188 | 207 |  | 
AAAUUUUGUCAAGGAUAUGUAUAAAAGAGAAGAAAACAUGAGGAUCACCCAUGUAUAUGGUGGGAACAGAAGGUGAUUAAGUAA | 354 | 271 |  | 
AUUUAUUUACAGAAGGAGUAUGAUAAUGUUUUACUAGGAUAUGUAUACAUGAGGAUCACCCAUGUUAUUAUAGGUUUUUUAUGU | 10.3 | 7.08 |  | 
AGCACGAAAGUGCAACGAUGUACGAGAAGGACAUGAGGAUCACCCAUGUUGCUGUAACUGCUUAUGUAGGAUAUCGUACAUCGA |  | 7.01 |  | 
GUAGCUAUCGGAGGAUAUUCAUACCGGAAACGGACAUGAGGAUCACCCAUGUGGCGAAAGCAUUGGGAGAAGGCCGAUAGCUAC |  |  | 576 | 19.7
GGCAGACAUGAGGAUCACCCAUGUCAGGAUAUGUGGCGAUCGUCGAUAGACGAUAGCCACAGAAGGGACAUGCC | 23.9 | 39.5 |  | 
CCAUAAUUGAUCCAUUUUUACAACAUGAGGAUCACCCAUGUGCAGGAUAUCGUGAAAGUUAAAUACGAGAAGGGCAAGAACUGC | 272 | 229 |  | 
CUUUUGUGAGGAUAUUAGUAGUAAAUAAAUAAAAUUUCUACUGAGAAGGCACAUGAGGAUCACCCAUGUUCCUC | 31.9 | 182 |  | 
AGUCAGAGCAGAGGAUAUAUACAUGAGGAUCACCCAUGUGACUGCCUAUGCUAGAAAUAGUAUGUAUAGAAGGCUGCUCUGACA | 752 | 483 |  | 
UUAUGAGAGCAGGAUAUCUUAUAUUUGUAUUAAAGAGAAGGGCUCACAUGAGGAUCACCCAUGUGGUCCUAGAU | 51.6 | 431 |  | 
GCACUGGAUGUAGGAUAUCAGGACGAUAAGUCCUGAGAAGGACAUGAGGAUCACCCAUGUCUAAUAAACCAGUGCUAUAAUAUA | 14.4 | 18.9 |  | 
AGCAUGCAGUAGGAUAUCGAUCCACAAUAUGAACGAGAAGGACUGACAUGAGGAUCACCCAUGUGCGUCCUAGG | 16.7 | 16.6 |  | 
AUGGACGUCGUAGGAUAUGUAGGAUUCUCGUACAUGAGGAUCACCCAUGUUGACGUCAAGGUCGGACAGAAGGGCGGUGUCUAU |  |  | 584 | 65.4
UGUCGGAGCAGAGGAUAUUACAUGAGGAUCACCCAUGUUUGAACCAAUAGCUGGAAACAGCAAUGUAAGAAGGCUGCUCCGACA | 91.2 | 242 |  | 
GUAAAGUGAGGAUAUGGUAAAUUAAUUAUUUAGUAAUUAAUCCAGAAGGCACAUGAGGAUCACCCAUGUAAAUG | 30.7 | 51.4 |  | 
CGUCCUUAGUGAGGAUAUCAGAAAAUACGGAAAUGAGAAGGCACAUGAGGAUCACCCAUGUAAAUAACGGCCGGCCUUGGCAGC | 6.26 | 13.4 |  | 
